Test results taken from ChEMBL document CHEMBL2401735, “Synthesis and cytotoxicity of novel (thiazol-2-yl)hydrazine derivatives as promising anti-Candida agents” (Eur J Med Chem, 2013).
Values after ≈ are worked out from the molar mass of the structure shown.

Tested on: Pichia kudriavzevii
Assay: Anticandida activity against Candida krusei clinical isolate assessed as growth inhibition after 24 hrs by broth microdilution method
Format: functional
Conditions: not given
Summary of the method: (§1)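 Clinical Candida isolates subcultured for purity and optimal growth before testing; compounds dissolved in DMSO. Broth microdilution per NCCLS in Sabouraud dextrose broth, serial dilutions, inoculum about 10³/mL, with growth control and medium-only control; 24 h incubation at 37 °C. MIC is the lowest concentration giving complete visible inhibition.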

| SMILES | MIC [µg/mL] |
| --- | --- |
| CCCCC/C(C)=N/Nc1nc(-c2ccc(OC)cc2OC)cs1 | 256 (≈ 737 µM) |
| COc1ccc(-c2csc(N/N=C(\C)C3CCCCC3)n2)c(OC)c1 | 256 (≈ 712 µM) |
| CCCCC/C(C)=N/Nc1nc(-c2ccc(Cl)cc2Cl)cs1 | 4 (≈ 11.2 µM) |
| CCCCC/C(C)=N/Nc1nc(-c2ccc(C)cc2)cs1 | 8 (≈ 26.5 µM) |
| CCC(CC)=NNc1nc(-c2ccc(Cl)cc2Cl)cs1 | 256 (≈ 780 µM) |
| C/C(CC(C)C)=N\Nc1nc(-c2ccc(Cl)cc2Cl)cs1 | 256 (≈ 748 µM) |
| COc1ccc(-c2csc(NN=C(C)C)n2)cc1 | 16 (≈ 61.2 µM) |

Tested on: Candida albicans
Assay: Anticandida activity against Candida albicans clinical isolate assessed as growth inhibition after 24 hrs by broth microdilution method
Format: functional
Conditions: not given
Summary of the method: as §1

| SMILES | MIC [µg/mL] |
| --- | --- |
| CCCCC/C(C)=N/Nc1nc(-c2ccc(OC)cc2OC)cs1 | 64 (≈ 184 µM) |
| COc1ccc(-c2csc(N/N=C(\C)C3CCCCC3)n2)c(OC)c1 | 64 (≈ 178 µM) |
| CCCCC/C(C)=N/Nc1nc(-c2ccc(Cl)cc2Cl)cs1 | 2 (≈ 5.61 µM) |
| CCCCC/C(C)=N/Nc1nc(-c2ccc(C)cc2)cs1 | 0.5 (≈ 1.66 µM) |
| CCC(CC)=NNc1nc(-c2ccc(Cl)cc2Cl)cs1 | 0.5 (≈ 1.52 µM) |
| C/C(CC(C)C)=N\Nc1nc(-c2ccc(Cl)cc2Cl)cs1 | 256 (≈ 748 µM) |
| COc1ccc(-c2csc(NN=C(C)C)n2)cc1 | 0.25 (≈ 0.957 µM) |

Tested on: Escherichia coli
Assay: Antibacterial activity against Escherichia coli assessed as growth inhibition after 18 to 22 hrs by broth microdilution method
Format: functional
Conditions: not given
Summary of the method: (§2)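 Bacterial isolates subcultured for purity, identified conventionally. Broth microdilution per NCCLS in Mueller-Hinton II broth; plates with growth control (no compound) and medium-only control, incubated 18-22 h at 35 °C. MIC taken as lowest concentration giving complete growth inhibition by unaided eye.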

| SMILES | MIC [µg/mL] |
| --- | --- |
| CCCCC/C(C)=N/Nc1nc(-c2ccc(OC)cc2OC)cs1 | > 256 |
| COc1ccc(-c2csc(N/N=C(\C)C3CCCCC3)n2)c(OC)c1 | > 256 |
| CCCCC/C(C)=N/Nc1nc(-c2ccc(Cl)cc2Cl)cs1 | > 256 |
| CCCCC/C(C)=N/Nc1nc(-c2ccc(C)cc2)cs1 | > 256 |
| CCC(CC)=NNc1nc(-c2ccc(Cl)cc2Cl)cs1 | > 256 |
| C/C(CC(C)C)=N\Nc1nc(-c2ccc(Cl)cc2Cl)cs1 | > 256 |
| COc1ccc(-c2csc(NN=C(C)C)n2)cc1 | > 256 |

Tested on: Staphylococcus warneri
Assay: Antibacterial activity against Staphylococcus warneri assessed as growth inhibition after 18 to 22 hrs by broth microdilution method
Format: functional
Conditions: not given
Summary of the method: as §2

| SMILES | MIC [µg/mL] |
| --- | --- |
| CCCCC/C(C)=N/Nc1nc(-c2ccc(OC)cc2OC)cs1 | > 256 |
| COc1ccc(-c2csc(N/N=C(\C)C3CCCCC3)n2)c(OC)c1 | > 256 |
| CCCCC/C(C)=N/Nc1nc(-c2ccc(Cl)cc2Cl)cs1 | > 256 |
| CCCCC/C(C)=N/Nc1nc(-c2ccc(C)cc2)cs1 | > 256 |
| CCC(CC)=NNc1nc(-c2ccc(Cl)cc2Cl)cs1 | > 256 |
| C/C(CC(C)C)=N\Nc1nc(-c2ccc(Cl)cc2Cl)cs1 | > 256 |
| COc1ccc(-c2csc(NN=C(C)C)n2)cc1 | > 256 |

Tested on: Streptococcus alpha-hemolyticus
Assay: Antibacterial activity against Streptococcus alpha-hemolyticus assessed as growth inhibition after 18 to 22 hrs by broth microdilution method
Conditions: not given

| SMILES | MIC [µg/mL] |
| --- | --- |
| CCCCC/C(C)=N/Nc1nc(-c2ccc(OC)cc2OC)cs1 | > 256 |
| COc1ccc(-c2csc(N/N=C(\C)C3CCCCC3)n2)c(OC)c1 | > 256 |
| CCCCC/C(C)=N/Nc1nc(-c2ccc(Cl)cc2Cl)cs1 | > 256 |
| CCCCC/C(C)=N/Nc1nc(-c2ccc(C)cc2)cs1 | > 256 |
| CCC(CC)=NNc1nc(-c2ccc(Cl)cc2Cl)cs1 | > 256 |
| C/C(CC(C)C)=N\Nc1nc(-c2ccc(Cl)cc2Cl)cs1 | > 256 |
| COc1ccc(-c2csc(NN=C(C)C)n2)cc1 | > 256 |

Tested on: Candida parapsilosis
Assay: Anticandida activity against Candida parapsilosis clinical isolate assessed as growth inhibition after 24 hrs by broth microdilution method
Format: functional
Conditions: Lodderomyces parapsilosis
Summary of the method: as §1

| SMILES | MIC [µg/mL] |
| --- | --- |
| CCCCC/C(C)=N/Nc1nc(-c2ccc(OC)cc2OC)cs1 | 256 (≈ 737 µM) |
| COc1ccc(-c2csc(N/N=C(\C)C3CCCCC3)n2)c(OC)c1 | 256 (≈ 712 µM) |
| CCCCC/C(C)=N/Nc1nc(-c2ccc(Cl)cc2Cl)cs1 | 16 (≈ 44.9 µM) |
| CCCCC/C(C)=N/Nc1nc(-c2ccc(C)cc2)cs1 | 8 (≈ 26.5 µM) |
| CCC(CC)=NNc1nc(-c2ccc(Cl)cc2Cl)cs1 | 256 (≈ 780 µM) |
| C/C(CC(C)C)=N\Nc1nc(-c2ccc(Cl)cc2Cl)cs1 | 256 (≈ 748 µM) |
| COc1ccc(-c2csc(NN=C(C)C)n2)cc1 | 16 (≈ 61.2 µM) |

Tested on: Enterobacter sp.
Assay: Antibacterial activity against Enterobacter spp. assessed as growth inhibition after 18 to 22 hrs by broth microdilution method
Format: functional
Conditions: not given
Summary of the method: as §2

| SMILES | MIC [µg/mL] |
| --- | --- |
| CCCCC/C(C)=N/Nc1nc(-c2ccc(OC)cc2OC)cs1 | > 256 |
| COc1ccc(-c2csc(N/N=C(\C)C3CCCCC3)n2)c(OC)c1 | > 256 |
| CCCCC/C(C)=N/Nc1nc(-c2ccc(Cl)cc2Cl)cs1 | > 256 |
| CCCCC/C(C)=N/Nc1nc(-c2ccc(C)cc2)cs1 | > 256 |
| CCC(CC)=NNc1nc(-c2ccc(Cl)cc2Cl)cs1 | > 256 |
| C/C(CC(C)C)=N\Nc1nc(-c2ccc(Cl)cc2Cl)cs1 | > 256 |
| COc1ccc(-c2csc(NN=C(C)C)n2)cc1 | > 256 |

Tested on: Candida tropicalis
Assay: Anticandida activity against Candida tropicalis clinical isolate assessed as growth inhibition after 24 hrs by broth microdilution method
Format: functional
Conditions: not given
Summary of the method: as §1

| SMILES | MIC [µg/mL] |
| --- | --- |
| CCCCC/C(C)=N/Nc1nc(-c2ccc(OC)cc2OC)cs1 | 256 (≈ 737 µM) |
| COc1ccc(-c2csc(N/N=C(\C)C3CCCCC3)n2)c(OC)c1 | 256 (≈ 712 µM) |
| CCCCC/C(C)=N/Nc1nc(-c2ccc(Cl)cc2Cl)cs1 | 4 (≈ 11.2 µM) |
| CCCCC/C(C)=N/Nc1nc(-c2ccc(C)cc2)cs1 | 4 (≈ 13.3 µM) |
| CCC(CC)=NNc1nc(-c2ccc(Cl)cc2Cl)cs1 | 4 (≈ 12.2 µM) |
| C/C(CC(C)C)=N\Nc1nc(-c2ccc(Cl)cc2Cl)cs1 | 256 (≈ 748 µM) |
| COc1ccc(-c2csc(NN=C(C)C)n2)cc1 | 2 (≈ 7.65 µM) |

Tested on: Staphylococcus aureus
Assay: Antibacterial activity against Staphylococcus aureus assessed as growth inhibition after 18 to 22 hrs by broth microdilution method
Format: functional
Conditions: not given
Summary of the method: as §2

| SMILES | MIC [µg/mL] |
| --- | --- |
| CCCCC/C(C)=N/Nc1nc(-c2ccc(OC)cc2OC)cs1 | > 256 |
| COc1ccc(-c2csc(N/N=C(\C)C3CCCCC3)n2)c(OC)c1 | > 256 |
| CCCCC/C(C)=N/Nc1nc(-c2ccc(Cl)cc2Cl)cs1 | > 256 |
| CCCCC/C(C)=N/Nc1nc(-c2ccc(C)cc2)cs1 | > 256 |
| CCC(CC)=NNc1nc(-c2ccc(Cl)cc2Cl)cs1 | > 256 |
| C/C(CC(C)C)=N\Nc1nc(-c2ccc(Cl)cc2Cl)cs1 | > 256 |
| COc1ccc(-c2csc(NN=C(C)C)n2)cc1 | > 256 |

Tested on: [Candida] sake
Assay: Anticandida activity against Candida sake clinical isolate assessed as growth inhibition after 24 hrs by broth microdilution method
Format: functional
Conditions: Fermentozyma sake
Summary of the method: as §1

| SMILES | MIC [µg/mL] |
| --- | --- |
| CCCCC/C(C)=N/Nc1nc(-c2ccc(OC)cc2OC)cs1 | 256 (≈ 737 µM) |
| COc1ccc(-c2csc(N/N=C(\C)C3CCCCC3)n2)c(OC)c1 | 256 (≈ 712 µM) |
| CCCCC/C(C)=N/Nc1nc(-c2ccc(Cl)cc2Cl)cs1 | 16 (≈ 44.9 µM) |
| CCCCC/C(C)=N/Nc1nc(-c2ccc(C)cc2)cs1 | 8 (≈ 26.5 µM) |
| CCC(CC)=NNc1nc(-c2ccc(Cl)cc2Cl)cs1 | 256 (≈ 780 µM) |
| C/C(CC(C)C)=N\Nc1nc(-c2ccc(Cl)cc2Cl)cs1 | 256 (≈ 748 µM) |
| COc1ccc(-c2csc(NN=C(C)C)n2)cc1 | 16 (≈ 61.2 µM) |

Tested on: Klebsiella oxytoca
Assay: Antibacterial activity against Klebsiella oxytoca assessed as growth inhibition after 18 to 22 hrs by broth microdilution method
Format: functional
Conditions: not given
Summary of the method: as §2

| SMILES | MIC [µg/mL] |
| --- | --- |
| CCCCC/C(C)=N/Nc1nc(-c2ccc(OC)cc2OC)cs1 | > 256 |
| COc1ccc(-c2csc(N/N=C(\C)C3CCCCC3)n2)c(OC)c1 | > 256 |
| CCCCC/C(C)=N/Nc1nc(-c2ccc(Cl)cc2Cl)cs1 | > 256 |
| CCCCC/C(C)=N/Nc1nc(-c2ccc(C)cc2)cs1 | > 256 |
| CCC(CC)=NNc1nc(-c2ccc(Cl)cc2Cl)cs1 | > 256 |
| C/C(CC(C)C)=N\Nc1nc(-c2ccc(Cl)cc2Cl)cs1 | > 256 |
| COc1ccc(-c2csc(NN=C(C)C)n2)cc1 | > 256 |

Tested on: Enterococcus faecalis
Assay: Antibacterial activity against […] assessed as growth inhibition after 18 to 22 hrs by broth microdilution method
Format: functional
Conditions: not given
Summary of the method: as §2

| SMILES | MIC [µg/mL] |
| --- | --- |
| CCCCC/C(C)=N/Nc1nc(-c2ccc(OC)cc2OC)cs1 | > 256 |
| COc1ccc(-c2csc(N/N=C(\C)C3CCCCC3)n2)c(OC)c1 | > 256 |
| CCCCC/C(C)=N/Nc1nc(-c2ccc(Cl)cc2Cl)cs1 | > 256 |
| CCCCC/C(C)=N/Nc1nc(-c2ccc(C)cc2)cs1 | > 256 |
| CCC(CC)=NNc1nc(-c2ccc(Cl)cc2Cl)cs1 | > 256 |
| C/C(CC(C)C)=N\Nc1nc(-c2ccc(Cl)cc2Cl)cs1 | > 256 |
| COc1ccc(-c2csc(NN=C(C)C)n2)cc1 | > 256 |

Tested on: Proteus mirabilis
Assay: Antibacterial activity against Proteus mirabilis assessed as growth inhibition after 18 to 22 hrs by broth microdilution method
Format: functional
Conditions: not given
Summary of the method: as §2

| SMILES | MIC [µg/mL] |
| --- | --- |
| CCCCC/C(C)=N/Nc1nc(-c2ccc(OC)cc2OC)cs1 | > 256 |
| COc1ccc(-c2csc(N/N=C(\C)C3CCCCC3)n2)c(OC)c1 | > 256 |
| CCCCC/C(C)=N/Nc1nc(-c2ccc(Cl)cc2Cl)cs1 | > 256 |
| CCCCC/C(C)=N/Nc1nc(-c2ccc(C)cc2)cs1 | > 256 |
| CCC(CC)=NNc1nc(-c2ccc(Cl)cc2Cl)cs1 | > 256 |
| C/C(CC(C)C)=N\Nc1nc(-c2ccc(Cl)cc2Cl)cs1 | > 256 |
| COc1ccc(-c2csc(NN=C(C)C)n2)cc1 | > 256 |

Tested on: Nakaseomyces glabratus
Assay: Anticandida activity against Candida glabrata clinical isolate assessed as growth inhibition after 24 hrs by broth microdilution method
Format: functional
Conditions: not given
Summary of the method: as §1

| SMILES | MIC [µg/mL] |
| --- | --- |
| CCCCC/C(C)=N/Nc1nc(-c2ccc(OC)cc2OC)cs1 | 128 (≈ 368 µM) |
| COc1ccc(-c2csc(N/N=C(\C)C3CCCCC3)n2)c(OC)c1 | 64 (≈ 178 µM) |
| CCCCC/C(C)=N/Nc1nc(-c2ccc(Cl)cc2Cl)cs1 | 2 (≈ 5.61 µM) |
| CCCCC/C(C)=N/Nc1nc(-c2ccc(C)cc2)cs1 | 2 (≈ 6.63 µM) |
| CCC(CC)=NNc1nc(-c2ccc(Cl)cc2Cl)cs1 | 4 (≈ 12.2 µM) |
| C/C(CC(C)C)=N\Nc1nc(-c2ccc(Cl)cc2Cl)cs1 | 128 (≈ 374 µM) |
| COc1ccc(-c2csc(NN=C(C)C)n2)cc1 | 0.5 (≈ 1.91 µM) |
